Published values pooled from the literature.
Each line is one published result; the experiments were not run side by side.
Target: Serine/threonine-protein kinase Sgk1 (SGK1, Homo sapiens, UniProt O00141)
One construct used (O00141 1-431): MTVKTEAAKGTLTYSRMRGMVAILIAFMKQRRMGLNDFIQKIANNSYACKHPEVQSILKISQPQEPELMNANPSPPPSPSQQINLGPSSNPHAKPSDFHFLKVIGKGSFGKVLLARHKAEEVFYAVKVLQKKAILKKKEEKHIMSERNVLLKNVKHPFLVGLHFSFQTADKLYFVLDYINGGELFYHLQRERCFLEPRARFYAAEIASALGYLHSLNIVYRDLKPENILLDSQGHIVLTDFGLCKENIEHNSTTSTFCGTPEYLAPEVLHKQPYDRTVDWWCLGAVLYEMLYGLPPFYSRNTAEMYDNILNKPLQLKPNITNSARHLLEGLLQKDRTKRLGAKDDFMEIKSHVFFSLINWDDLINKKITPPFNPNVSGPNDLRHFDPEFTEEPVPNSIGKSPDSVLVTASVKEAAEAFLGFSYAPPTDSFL

| SMILES | effect on | method | tested at | remaining binding [%] |
| --- | --- | --- | --- | --- |
| CCN1CCN(Cc2ccc(C(=O)Nc3ccc(C)c(Oc4ccc5c(c4)CC(=O)N5)c3)cc2C(F)(F)F)CC1 | binding | competition with immobilised ligand | 1 µM | 79 |
| Cc1nc(Cc2cccc(C(F)(F)F)c2)sc1-c1ccc(C(N)=O)nc1 | cell-free assay | competition with immobilised ligand | 1 µM | 100 |
| COc1ccnn2ncc(-c3ccnc(N(C)C)n3)c12 | binding | – | 1 µM | 80 |
| C[C@@H](c1ccc(-n2cnc3c(N)ncnc32)cc1)N1CCc2nn(C)c(Cc3ccccc3)c2C1=O | binding | competition with immobilised ligand | 0.1 µM | 61 |
| C[C@H]1CCN(c2nccc(-c3cnn4ncccc34)n2)C1 | binding | – | 1 µM | 68 |
| c1cncc(-c2cccc(Nc3nccc(NC4CCCCC4)n3)c2)c1 | binding | competition with immobilised ligand | 10 µM | 92 |
| O=C1NC(c2ccccn2)Sc2ccccc21 (stereo not shown) | cell-free assay | competition with immobilised ligand | 1 µM | 87 |
| CC1CCCN1c1nccc(-c2cnn3ncccc23)n1 (stereo not shown) | binding | – | 1 µM | 86 |
| COc1cnc(Nc2cccc(S(N)(=O)=O)c2)nc1N1CCN(c2ccccc2)C(=O)C1 | binding | competition with immobilised ligand | 1 µM | 94 |
| CC(=O)N1CCC(c2ccc(C(=O)NC3=NCCN3)cc2C(F)(F)F)CC1 | cell-free assay | competition with immobilised ligand | 1 µM | 100 |
| CN(CCCC(F)(F)F)c1nccc(-c2cnn3ncccc23)n1 | binding | – | 1 µM | 85 |
| O=C(NCCCN1CCOCC1)c1ccc(Nc2ncc(Cl)c(-c3ccc(Cl)s3)n2)cc1 | binding | competition with immobilised ligand | 1 µM | 5.8 |
| O=C(NCc1ncc(C(F)(F)F)cc1Cl)c1ccc2c(c1)C1(CCS(=O)(=O)CC1)[C@@H](C1CC1)N2S(=O)(=O)c1ccc(F)cc1 | cell-free assay | competition with immobilised ligand | 1 µM | 77 |
| N[C@@H]1CCN(c2nccc(-c3cnn4ncccc34)n2)C1 | binding | – | 1 µM | 100 |
| CC(=O)Nc1c(C(C)=O)c(=O)n(C)c2nc(-c3ccc(Cl)cc3Cl)c(-c3ccc(Cl)cc3)cc12 | cell-free assay | competition with immobilised ligand | 1 µM | 100 |
| Cc1cnc(Nc2ccc(C(=O)N3CCC(N4CCCC4)CC3)cc2)nc1-c1cc2ccccc2s1 | binding | competition with immobilised ligand | 1 µM | 0.2 |
| CN(C)c1nccc(-c2cnc3ncccn23)n1 | binding | – | 1 µM | 79 |
| CC1=C(C#N)[C@@H](c2ccc3[nH]nc(C)c3c2)C(C#N)=C(c2ccc(Cl)cc2)N1 | cell-free assay | competition with immobilised ligand | 1 µM | 100 |
| O=C(c1ccc(Nc2ncc(Cl)c(-c3cc4ccccc4s3)n2)cc1)N1CCC(N2CCCC2)CC1 | binding | competition with immobilised ligand | 1 µM | 0.1 |
| COc1ncc2cc3ccccc3nc2c1C#N | cell-free assay | competition with immobilised ligand | 5 µM | 94 |
| O=C(NCC1CCOCC1)c1n[nH]cc1NC(=O)c1c(F)cccc1F | binding | competition with immobilised ligand | 1 µM | 89 |
| CN(C)CC#Cc1ccc(OCCCc2sc(N3CCc4cccc(C(=O)Nc5nc6ccccc6s5)c4C3)nc2C(=O)O)c(F)c1 | cell-free assay | competition with immobilised ligand | 1 µM | 100 |
